# ChEMBL document CHEMBL1126622, “2-substituted 1,2-dihydro-3H-dibenz[de,h]isoquinoline-1,3-diones. A new class of antitumor agent” (J Med Chem, 1993)
# How the values were obtained:
# L1210 [1] = assay: Tested against L1210 resistant murine leukemia cells by MTT tetrazolium dye assay; type: functional, cell-based; conditions: Mus musculus
# Outline: (§1)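 Suspension L1210 cells (drug-sensitive and multidrug-resistant lines), 50 000/well, drug added day 2 from DMSO stock serially diluted in PBS pH 7.4, 10^1–10^-5 μg/mL in half-log steps, final DMSO ≤0.1%; continuous 6-day exposure at 37 °C, 5% CO2; MTT added 4 h, formazan dissolved in DMSO, A570; percent of untreated control; six wells per concentration, IC50s averaged.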
# [2] = Tested against UACC375 human melanoma cancer cells by sulforhodamine B (SRB) assay; type: functional, cell-based; conditions: Cancer cell lines
# Outline: (§2)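 Adherent UACC375 melanoma and OVCAR3 ovarian cells, SRB assay: plating and dosing as for MTT (50 000/well, 10^1–10^-5 μg/mL half-log, DMSO ≤0.1%), 8-day exposure; fixed with 10% TCA 1 h at 4 °C, stained 30 min with 0.4% SRB in 1% acetic acid, dye dissolved in 10 mM Tris base pH 10.5, OD 564 nm; six wells per concentration, IC50s averaged.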
# [3] = Average mean for IC50 values in the four cell lines (UACC375,OVCAR3,L1210 sensitive,L1210 resistant); type: functional; set-up: unit not given here
# Outline: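 Mean of the IC50 values from the four tumor lines: UACC375 and OVCAR3 by SRB (8-day exposure), sensitive and resistant L1210 by MTT (6-day continuous exposure).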
# OVCAR-3 = assay: Tested against OVCAR-3 human ovarian cancer cells by sulforhodamine B (SRB) assay; type: functional, cell-based; outline: as §2
# [4] = The quotient of the IC50 is the myocytes divided by the mean IC50 in the four cell lines (UACC375,OVCAR3,L1210 sensitive,L1210 resistant); type: ADME; conditions: read-out: Toxicity ratio
# Outline: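 Ratio of the myocyte IC50 (1-h exposure, ATP/protein ratio read-out) to the mean tumor-cell IC50 across the four lines, UACC375 and OVCAR3 by SRB, sensitive and resistant L1210 by MTT.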
# [5] = Tested for in vitro for cardiotoxicity by performing neonatal rat heart myocyte assay method; type: functional
# Outline: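 Neonatal rat heart myocytes exposed to drug for 1 h; cytotoxicity read as cellular ATP/protein ratio relative to untreated controls; IC50 is the 1-h concentration halving this ratio.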
# L1210 [6] = assay: Tested against L1210 sensitive murine leukemia cells by MTT tetrazolium dye assay; type: functional, cell-based; conditions: Mus musculus; outline: as §1
# [7] = Acid dissociation constant was determined; type: ADME
# Outline: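 Hydrochloride salt (0.165 mmol) dissolved in 0.982 N HCl to give 1 mequiv acid beyond amine protonation; stirred and titrated with 0.926 N NaOH with pH-meter monitoring.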
# COLO 480 = assay: Tested against human colon carcinoma COLO 480 cell line in vitro; type: functional, cell-based
# Outline: (§3)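 Human colon carcinoma lines, MTT assay: 50 000 cells/well, drug added day 2 (DMSO stock diluted in PBS pH 7.4, 10^1–10^-5 μg/mL half-log steps, final DMSO ≤0.1%), 6-day exposure at 37 °C, 5% CO2; MTT 4 h, formazan in DMSO read at 570 nm vs untreated control; six wells per concentration, IC50 averaged.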
# LoVo = assay: Tested against human colon carcinoma LoVo cell line in vitro; type: functional, cell-based; outline: as §3
# B16 [8] = assay: Tested for percent tumor growth inhibition in B16 melanoma cells after intraperitoneal dose of 15 mg/kg in mice; conditions: Mus musculus, B16, ip; read-out: TGI
# HCT-15 = assay: Tested against human colon carcinoma HCT 15 cell line in vitro; type: functional, cell-based; outline: as §3
# L1210 [9] = assay: Tested for percent increase in life span in L1210 leukemia cells after intraperitoneal dose of 45 mg/kg in mice; type: functional; conditions: Mus musculus, L1210, ip
# Outline: (§4)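 Standard NCI protocol: leukemia cells implanted intraperitoneally, with drug given ip on days 1, 5 and 9. Read-out is percent increase in life span, 100 × (treated life span − control life span)/control life span.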
# L1210 [10] = assay: Tested for percent increase in life span in L1210 leukemia cells after intraperitoneal dose of 5 mg/kg in mice; type: functional; conditions: Mus musculus, L1210, ip
# Outline: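 Standard NCI protocol: leukemia cells implanted intraperitoneally, with drug given ip once daily on days 1–5. Read-out is percent increase in life span, 100 × (treated life span − control life span)/control life span.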
# L1210 [11] = assay: Tested for percent increase in life span in L1210 leukemia cells after intraperitoneal dose of 30 mg/kg in mice; type: functional; conditions: Mus musculus, L1210, ip; outline: as §4
# L1210 [12] = assay: Tested for percent increase in life span in L1210 leukemia cells after intraperitoneal dose of 15 mg/kg in mice; type: functional; conditions: Mus musculus, L1210, ip; outline: as §4
# COLO 205 = assay: Tested against human colon carcinoma COLO 205 cell line in vitro; type: functional, cell-based; outline: as §3
# HT-29 = assay: Tested against human colon carcinoma HT 29 cell line in vitro; type: functional, cell-based; outline: as §3
# B16 [13] = assay: Tested for percent tumor growth inhibition in B16 melanoma cells after intraperitoneal dose of 30 mg/kg in mice; conditions: Mus musculus, B16, ip; read-out: TGI
SMILES,IC50 (L1210 [1]),IC50 (OVCAR-3),IC50 (L1210 [6]),IC50 [2],Average [3],selectivity ratio [4],IC50 [5],pKa [7],IC50 (COLO 480),IC50 (LoVo),inhibition in vivo at 15 mg/kg (B16 [8]),IC50 (HCT-15),ILS at 45 mg/kg (L1210 [9]),ILS at 5 mg/kg (L1210 [10]),ILS at 30 mg/kg (L1210 [11]),ILS at 15 mg/kg (L1210 [12]),IC50 (COLO 205),IC50 (HT-29),inhibition in vivo at 30 mg/kg (B16 [13])
O=C1c2cccc3cc4ccccc4c(c23)C(=O)N1CCN1CCCCC1,51 nM,89 nM,51 nM,178 nM,92,13,10.4 µM,,,,,,,,,,,,
O=C1c2cccc3cc4ccccc4c(c23)C(=O)N1c1ncc[nH]1,148 nM,2430 nM,207 nM,1620 nM,1103,,,,,,,,,,,,,,
O=C1c2cccc3cc4ccccc4c(c23)C(=O)N1N1CC1,791 nM,7910 nM,791 nM,2530 nM,3006,,,,,,,,,,,,,,
CN(C)CCN1C(=O)c2cccc3cc4ccccc4c(c23)C1=O [AZONAFIDE],7 nM,57 nM,7 nM,71 nM,36,56,1.98 µM,7.3,3 nM,6 nM,74%,8 nM,79%,90%,62.5%,25%,36 nM,63 nM,
CN(C)c1ccc(N2C(=O)c3cccc4cc5ccccc5c(c34)C2=O)cc1,1790 nM,16200 nM,187 nM,4980 nM,4537,8,37.3 µM,,,,,,,,,,,,
O=C1c2cccc3cc4ccccc4c(c23)C(=O)N1c1cccnc1,554 nM,1940 nM,544 nM,2490 nM,1380,> 20,> 25 µM,,,,,,,,,,,,
O=C1c2cccc3cc4ccccc4c(c23)C(=O)N1CCN1CCNCC1,463 nM,1970 nM,174 nM,463 nM,767,8.8,6.71 µM,,,,,,,,,,,,
CNCCN1C(=O)c2cccc3cc4ccccc4c(c23)C1=O,20.6 nM,44 nM,10 nM,59 nM,33,211,7.06 µM,,,,,,,,,,,,
CN(C)CCN1C(=O)c2cccc3cc(N)cc(c23)C1=O [AMONAFIDE],625 nM,2180 nM,625 nM,2030 nM,1365,36,48.4 µM,7.3,,,,,87.5%,,45%,,,,23%

# Continued, in another order:
IC50 (L1210 [1]),IC50 (OVCAR-3),IC50 (L1210 [6]),SMILES,IC50 [2],Average [3],selectivity ratio [4],IC50 [5],pKa [7],IC50 (COLO 480),IC50 (LoVo),inhibition in vivo at 15 mg/kg (B16 [8]),IC50 (HCT-15),ILS at 45 mg/kg (L1210 [9]),ILS at 5 mg/kg (L1210 [10]),ILS at 30 mg/kg (L1210 [11]),ILS at 15 mg/kg (L1210 [12]),IC50 (COLO 205),IC50 (HT-29),inhibition in vivo at 30 mg/kg (B16 [13])
41 nM,81 nM,18 nM,O=C1c2cccc3cc4ccccc4c(c23)C(=O)N1CCNCCO,67 nM,52,18,0.943 µM,,,,,,,,,,,,
55 nM,214 nM,36 nM,CCN1CCCC1CN1C(=O)c2cccc3cc4ccccc4c(c23)C1=O (stereo not drawn),119 nM,106,143,15.2 µM,,,,,,,,,,,,
15500 nM,3870 nM,6440 nM,O=C1c2cccc3cc4ccccc4c(c23)C(=O)N1CCc1ccccn1,6440 nM,8054,> 3,> 25 µM,5.4,,,,,,,,,,,
609 nM,1180 nM,635 nM,CCN1CCCC(N2C(=O)c3cccc4cc5ccccc5c(c34)C2=O)C1 (stereo not drawn),1650 nM,1020,8.3,8.76 µM,,,,,,,,,,,,
2670 nM,8020 nM,1870 nM,O=C1c2cccc3cc4ccccc4c(c23)C(=O)N1Cc1cccnc1,11400 nM,5983,> 4,> 25 µM,,,,,,,,,,,,
142 nM,163 nM,76 nM,O=C1c2cccc3cc4ccccc4c(c23)C(=O)N1CCCN(CCO)CCO,217 nM,150,60,8.91 µM,,,,,,,,,,,,
26700 nM,17400 nM,26700 nM,O=C1c2cccc3cc4ccccc4c(c23)C(=O)N1Cc1ccccn1,12000 nM,20722,> 1,> 25 µM,,,,,,,,,,,,
82 nM,462 nM,54 nM,CN(C)CCCN1C(=O)c2cccc3cc4ccccc4c(c23)C1=O,245 nM,211,113,11.4 µM,7.3,,,,,,,,,,,
56 nM,203 nM,51 nM,CN1CCCC1CCN1C(=O)c2cccc3cc4ccccc4c(c23)C1=O (stereo not drawn),190 nM,125,57,7.08 µM,,,,,,,,,,,,
512 nM,639 nM,512 nM,O=C1c2cccc3cc4ccccc4c(c23)C(=O)N1CCN1CCOCC1,511 nM,544,> 50,> 25 µM,,,,,,,,,,,,
11.8 nM,66 nM,14.5 nM,O=C1c2cccc3cc4ccccc4c(c23)C(=O)N1CCN1CCCC1,39 nM,33,28,0.92 µM,,,,,,,,,,,,
